Experimental data published in ChEMBL document CHEMBL1157710, “Identification of triazinoindol-benzimidazolones as nanomolar inhibitors of the Mycobacterium tuberculosis enzyme TDP-6-deoxy-d-xylo-4-hexopyranosid-4-ulose 3,5-epimerase (RmlC)” (Bioorg Med Chem, 2010).
In brackets after ≈: the same amount, converted by molar mass. Activity calls are given as the source filed them. The calls are words filed in the database; no cut-off is given here.

Experiments:
[1] = target: T1, dTDP-4-dehydrorhamnose 3,5-epimerase (Mycobacterium tuberculosis (strain CDC 1551 / Oshkosh), UniProt P9WH10); test: Inhibition of Mycobacterium tuberculosis RmlC expressed in Escherichia coli by spectrophotometry
T1 sequence (P9WH10 whole entry): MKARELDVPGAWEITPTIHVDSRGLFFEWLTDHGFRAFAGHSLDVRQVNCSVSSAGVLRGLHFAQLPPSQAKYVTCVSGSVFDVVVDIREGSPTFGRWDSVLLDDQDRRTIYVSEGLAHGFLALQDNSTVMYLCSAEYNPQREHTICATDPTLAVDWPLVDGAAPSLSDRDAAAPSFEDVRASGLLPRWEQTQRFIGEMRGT
In short: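 96-well absorbance assay at 340 nm (NADPH to NADP) in 200 μl of 50 mM MOPS pH 7.4 with 10% glycerol, 0.01% Triton X-100 and 1 mM MgCl2. Final RmlC 70 nM, RmlD 5 nM, TDP-KDX 200 μM, NADPH 25 μM; compound added in 4 μl DMSO. Reactions were started with RmlC and followed 80 min; IC50 came from initial velocities.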

[2] = tested on: Mycobacterium tuberculosis; test: Antimycobacterial activity against Mycobacterium tuberculosis H37Rv by microbroth dilution method; type: functional
[3] = target: T2, dTDP-4-dehydrorhamnose 3,5-epimerase /dTDP-4-dehydrorhamnose reductase (Mycobacterium tuberculosis (strain ATCC 25618 / H37Rv), UniProt P9WH09+P9WH11); test: Inhibition of Mycobacterium tuberculosis RmlC/RmlD expressed in Escherichia coli by spectrophotometry
T2 sequence (P9WH09 whole entry): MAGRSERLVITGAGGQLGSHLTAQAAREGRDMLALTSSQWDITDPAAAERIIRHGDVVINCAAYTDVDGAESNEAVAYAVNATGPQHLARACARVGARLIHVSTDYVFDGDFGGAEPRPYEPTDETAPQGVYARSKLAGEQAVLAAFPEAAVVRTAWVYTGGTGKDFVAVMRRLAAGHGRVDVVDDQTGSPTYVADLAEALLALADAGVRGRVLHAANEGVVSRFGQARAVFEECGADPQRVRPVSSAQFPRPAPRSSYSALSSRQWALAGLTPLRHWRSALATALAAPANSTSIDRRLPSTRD
T2 sequence (P9WH11 whole entry): T1 sequence (P9WH10 whole entry)
In short: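 Final RmlC 2.63 × 10−4 μg/μl, RmlD 6.53 × 10−4 μg/μl, NADPH 25 μM, TDP-KDX 200 μM. A 16-point 2-fold series (55 μM to 1.7 nM) was read as the 90-min drop in 340/460 nm fluorescence at 25 °C, in triplicate. IC50 came from a 4-parameter logistic fit.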

[4] = target: T3, dTDP-4-dehydrorhamnose 3,5-epimerase (Mycobacterium tuberculosis (strain CDC 1551 / Oshkosh)) (UniProt P9WH10); test: Competitive inhibition of Mycobacterium tuberculosis RmlC expressed in Escherichia coli assessed as increase in Km of TDP-KDX
T3 sequence (whole entry): T1 sequence (P9WH10 whole entry)
In short: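 Competitive-mode test: TDP-KDX varied 0–100 μM with inhibitor at 0, 0.1, 0.15 and 0.2 μM. Km and Vmax were fitted by non-linear regression. Km(obs) was plotted against inhibitor concentration, and Ki was taken from the slope (Km/Ki, Km as y-intercept).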

[5] = target: T3, dTDP-4-dehydrorhamnose 3,5-epimerase (Mycobacterium tuberculosis (strain CDC 1551 / Oshkosh)); test: Inhibition of Mycobacterium tuberculosis RmlC expressed in Escherichia coli at 5 uM by spectrophotometry
[6] = Cytotoxicity against HAEC after 24 hrs; set-up: species or system Homo sapiens
In short: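 Human aortic endothelial cells were seeded at 1000 cells/well in EGM-2 and held 24 hr at 37 °C. They were then exposed 24 hr at 37 °C to a 16-point 2-fold series (final 100 μM to 3 nM) with a DMSO solvent control. Viability was read by CellTiter-Glo luminescence after 10 min, in triplicate.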

[7] = target: T3, dTDP-4-dehydrorhamnose 3,5-epimerase (Mycobacterium tuberculosis (strain CDC 1551 / Oshkosh)); test: Inhibition of Mycobacterium tuberculosis RmlC expressed in Escherichia coli at 0.5 uM by spectrophotometry
[8] = target: T3, dTDP-4-dehydrorhamnose 3,5-epimerase (Mycobacterium tuberculosis (strain CDC 1551 / Oshkosh)); test: Reversible inhibition of Mycobacterium tuberculosis RmlC expressed in Escherichia coli by time-dependence study
In short: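 RmlD, TDP-KDX and NADPH were added, and the NADPH fluorescence decrease was followed over 200 min. Slopes from the later phase were compared with a no-compound control.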

[9] = target: T3, dTDP-4-dehydrorhamnose 3,5-epimerase (Mycobacterium tuberculosis (strain CDC 1551 / Oshkosh)); test: Inhibition of Mycobacterium tuberculosis RmlC expressed in Escherichia coli at 0.25 uM by spectrophotometry

O=c1[nH]c2ccccc2n1CCCSc1nnc2c3ccccc3n(Cc3ccccc3)c2n1
IC50 [1]: 2900 nM
MIC [2]: > 50 µg/mL

C=CCn1c2ccccc2c2nnc(SCn3c(=O)[nH]c4ccccc43)nc21
IC50 [1]: 10300 nM

C=CCn1c2ccccc2c2nnc(SCCCn3c(=O)[nH]c4ccccc43)nc21
IC50 [1]: 120 nM
Ki [1]: 62 nM
MIC [2]: 13 µg/mL (≈ 31.2 µM)

Cn1c2ccccc2c2nnc(SCCCn3c(=O)[nH]c4ccccc43)nc21
IC50 [1]: 500 nM
MIC [2]: 9 µg/mL (≈ 23 µM)

CCn1c2ccccc2c2nnc(S(=O)(=O)CCCn3c(=O)[nH]c4ccccc43)nc21
IC50 [1]: 800 nM

CCCn1c2ccccc2c2nnc(SCCCn3c(=O)[nH]c4ccccc43)nc21
IC50 [1]: 1250 nM
MIC [2]: 9 µg/mL (≈ 21.5 µM)

C=CCn1c2ccccc2c2nnc(S(=O)(=O)CCCn3c(=O)[nH]c4ccccc43)nc21
IC50 [1]: 400 nM

CCn1c2ccccc2c2nnc(SCCCn3c(=O)[nH]c4ccccc43)nc21
IC50 [3]: 0.398 µM
Activity [4]: Active
inhibition [5]: 83%
IC50 [1]: 200 nM
Ki [1]: 100 nM
MIC [2]: 19 µg/mL (≈ 47 µM)
IC50 [6]: 75 µM
inhibition [7]: 72%
inhibition [8]: Active
inhibition [9]: 52%

C=CCn1c2ccc(C)cc2c2nnc(SCCCn3c(=O)[nH]c4ccccc43)nc21
IC50 [1]: 20000 nM
MIC [2]: 25 µg/mL (≈ 58.1 µM)

O=c1[nH]c2ccccc2n1CCCSc1nnc2c(n1)[nH]c1ccccc12
IC50 [1]: 3300 nM
